# Assay results as given in ChEMBL document CHEMBL1817553, “Synthesis and biological evaluation of Matijing-Su derivatives as potent anti-HBV agents” (Bioorg Med Chem, 2011).
# Activity calls are given as the source filed them. The calls are words filed in the database; no cut-off is given here. Square brackets hold non-standard residues; d marks the D form. Peptide text beside a SMILES is read from it. * marks the point of attachment. Phe(4-NO2) = N[C@@H](Cc1ccc([N+](=O)[O-])cc1)C(=O)O; 4Abz = Nc1ccc(C(=O)O)cc1; Propionyl = CCC(=O)*; Bz = O=C(c1ccccc1)*; ClAc = O=C(CCl)*
# Key:
# Hepatitis B virus [1] = test: Antiviral activity against HBV infected in human HepG2(2.2.15) cells assessed as inhibition of viral DNA replication by measuring HBsAg and HBeAg production at TC50 after 9 days by EIA; assay type: functional, organism-based
# [2] = Cytotoxicity against human HepG2(2.2.15) cells after 24 hours following 9 days of treatment by neutral red dye uptake assay; assay type: cell-based; details: read-out: TC50
# How it was run: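 2.2.15 cells grown to confluence were treated with compound as in the antiviral assay, with untreated controls on each plate. Toxicity was measured by neutral red uptake (absorbance 510 nm, relative to untreated cells) 24 h after 9 days of treatment, giving TC50.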
# [3] = Selectivity index, ratio of TC50 for human HepG2(2.2.15) cells to IC50 for HBV
# How it was run: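 Calculated as TC50 (neutral red uptake in 2.2.15 cells) divided by IC50 (HBsAg/HBeAg inhibition by EIA in 2.2.15 cells).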
# Hepatitis B virus [4] = test: Antiviral activity against HBV infected in human HepG2(2.2.15) cells assessed as inhibition of viral DNA replication by measuring HBsAg and HBeAg production after 9 days by EIA; assay type: functional, organism-based; details: HepG2 2.2.15, 216 h
# How it was run: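 Confluent 2.2.15 cells in RPMI 1640 with 2% FBS received test compounds daily (medium changed daily) for 8 consecutive days in a second protocol. Cells in the 24-well protocol were seeded at 1.0 × 10⁵ cells/mL in MEM with 10% FBS for 24 h. They were then exposed to drug for 9 days, with medium changed every 3 days. Supernatant HBsAg/HBeAg was read by EIA at days 6 and 9, and the test was run twice.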
Structure (SMILES),inhibition (Hepatitis B virus [1]),CC50 at 216 h [2] [µM],Selectivity Index [3],IC50 (Hepatitis B virus [4]) [µM]
CC(=O)OC[C@H](Cc1ccccc1)NC(=O)[C@H](Cc1ccccc1)NC(=O)c1ccc(CN2CCOCC2)cc1,inactive,609,,
CCOc1ccc(C[C@H](NC(=O)[C@H](Cc2ccccc2)NC(=O)c2ccccc2)C(=O)OC)cc1 (Bz-Phe-Tyr(Et)-OMe),,818,58.61,14
O=C(N[C@@H](Cc1ccccc1)C(=O)N[C@H](CO)Cc1ccccc1)c1ccc(CN2CCOCC2)cc1,,157,11.25,13.9
COC(=O)[C@H](Cc1ccc([N+](=O)[O-])cc1)NC(=O)[C@H](Cc1ccc(O)cc1)NC(=O)c1ccncc1,inactive,238,,
O=C(N[C@@H](Cc1ccccc1)C(=O)N[C@H](CO)Cc1ccccc1)c1ccc(CN2CCCC2)cc1,,128,9.11,14.1
CN(C)CCOc1ccc(C(=O)N[C@@H](Cc2ccccc2)C(=O)N[C@H](CO)Cc2ccccc2)cc1,,327,11.86,27.6
CCOc1ccc(C[C@H](NC(=O)[C@H](Cc2ccccc2)NC(=O)c2ccccc2)C(=O)O)cc1 (Bz-Phe-Tyr(Et)-OH),inactive,1010,,
COC(=O)[C@H](Cc1ccccc1)NC(=O)[C@H](Cc1ccccc1)NC(=O)c1ccc(OCCN(C)C)cc1,,497,4.74,105
COC(=O)[C@H](Cc1ccccc1)NC(=O)[C@H](Cc1ccccc1)NC(=O)c1ccc(NC(=O)CCl)cc1 ({ClAc-4Abz}-Phe-Phe-OMe),inactive,223,,
CCC(=O)Nc1ccc(C(=O)N[C@@H](Cc2ccccc2)C(=O)N[C@@H](Cc2ccccc2)C(=O)OC)cc1 ({Propionyl-4Abz}-Phe-Phe-OMe),,258,90.45,2.85
CC(=O)OC[C@H](Cc1ccccc1)NC(=O)[C@H](Cc1ccccc1)NC(=O)c1ccc(CN(C)C)cc1,inactive,508,,
CCCCOc1ccc(C[C@H](NC(=O)[C@H](Cc2ccccc2)NC(=O)c2ccccc2)C(=O)OC)cc1,,1150,6.6,174
CCC(=O)Nc1ccc(C(=O)N[C@@H](Cc2ccccc2)C(=O)N[C@@H](Cc2ccc([N+](=O)[O-])cc2)C(=O)OC)cc1 ({Propionyl-4Abz}-Phe-[Phe(4-NO2)]-OMe),,147,33.53,4.37
CCCCOc1ccc(C[C@H](NC(=O)[C@H](Cc2ccccc2)NC(=O)c2ccccc2)C(=O)[O-])cc1.[Na+],,979,15.2,64.6
COC(=O)[C@H](Cc1ccccc1)NC(=O)[C@H](Cc1ccc(O)cc1)NC(=O)c1ccncc1,inactive,219,,
COC(=O)[C@H](Cc1ccccc1)NC(=O)[C@H](Cc1ccccc1)NC(=O)c1ccncc1,inactive,1060,,
COC(=O)[C@H](Cc1ccc(O)cc1)NC(=O)[C@H](Cc1ccccc1)NC(=O)c1ccncc1,,867,161.01,5.39
CN(C)Cc1ccc(C(=O)N[C@@H](Cc2ccccc2)C(=O)N[C@H](CO)Cc2ccccc2)cc1,,188,11.84,15.8
COC(=O)[C@H](Cc1ccc([N+](=O)[O-])cc1)NC(=O)[C@H](Cc1ccccc1)NC(=O)c1ccncc1,inactive,812,,
COC(=O)[C@H](Cc1ccccc1)NC(=O)[C@H](Cc1ccccc1)NC(=O)c1ccc(NC(=O)CN(C)C)cc1,inactive,111,,
O=C(N[C@@H](Cc1ccccc1)C(=O)N[C@H](CO)Cc1ccccc1)c1ccncc1,,214,7.39,28.9
O=C(N[C@@H](Cc1ccc(O)cc1)C(=O)N[C@H](CO)Cc1ccccc1)c1ccncc1,inactive,612,,
COc1ccc(C[C@H](NC(=O)[C@H](Cc2ccccc2)NC(=O)c2ccccc2)C(=O)[O-])cc1.[Na+] (Bz-Phe-Tyr(Me)-OH),,184,8.99,20.5
CC(=O)Nc1ccc(C(=O)N[C@@H](Cc2ccc(O)cc2)C(=O)N[C@H](CO)Cc2ccccc2)cc1,inactive,749,,
COC(=O)[C@H](Cc1ccccc1)NC(=O)[C@H](Cc1ccccc1)NC(=O)c1ccc(NC(=O)CN2CCCC2)cc1,inactive,106,,
CC(=O)Nc1ccc(C(=O)N[C@@H](Cc2ccccc2)C(=O)N[C@H](CCl)Cc2ccccc2)cc1,,30.1,42.26,0.71
COC(=O)[C@H](Cc1ccc(O)cc1)NC(=O)[C@H](Cc1ccccc1)NC(=O)c1ccc(NC(C)=O)cc1 (Ac-[4Abz]-Phe-Tyr-OMe),,771,85.09,9.06
